Measured values taken from ChEMBL document CHEMBL2311350, “Discovery of a novel phenylethyl benzamide glucokinase activator for the treatment of type 2 diabetes mellitus” (Bioorg Med Chem Lett, 2013).
Activity calls are given as the source filed them. The calls are words filed in the database; no cut-off is given here.

Assays:
MIN6 = assay: Induction of insulin secretion in mouse MIN6 cells; type: functional, cell-based
How it was run: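 Glucose-dependent insulin secretion measured in the mouse pancreatic beta-cell line MIN-6 across glucose levels.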

[1] = target: T1, Hexokinase-4 (Homo sapiens) (UniProt P35557); assay: Induction of human pancreatic glucokinase activity assessed as half maximal saturation concentration of glucose at 5 mM glucose concentration
T1 sequence (whole entry): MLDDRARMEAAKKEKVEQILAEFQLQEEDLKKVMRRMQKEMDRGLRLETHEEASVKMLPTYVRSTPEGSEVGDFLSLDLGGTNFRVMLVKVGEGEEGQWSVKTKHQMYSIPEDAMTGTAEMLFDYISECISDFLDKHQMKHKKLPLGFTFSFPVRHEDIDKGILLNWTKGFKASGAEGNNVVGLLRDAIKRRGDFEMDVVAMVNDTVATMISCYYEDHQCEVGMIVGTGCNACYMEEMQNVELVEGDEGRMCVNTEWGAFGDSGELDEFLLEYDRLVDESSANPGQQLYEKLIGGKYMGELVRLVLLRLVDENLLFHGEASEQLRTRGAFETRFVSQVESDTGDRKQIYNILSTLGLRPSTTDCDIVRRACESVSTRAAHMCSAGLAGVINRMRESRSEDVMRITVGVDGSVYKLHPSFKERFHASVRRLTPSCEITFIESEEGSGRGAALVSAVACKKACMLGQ
How it was run: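 Enzymatic assay with purified recombinant human pancreatic or liver glucokinase, read as fold increase in activity at 5.0 mM glucose. EC50 is the mean of at least duplicate runs. For the pancreatic enzyme, glucose S0.5 and Vmax were also determined.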

Mus musculus [2] = species on record: Mus musculus; assay: Increase in oral glucose tolerance in C57BL/J mouse; type: functional, organism-based
How it was run: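 C57BL/J6 mice given oral dosing followed by an oral glucose tolerance test. Plasma glucose was tracked over time and glucose AUC reduction calculated. Several doses were tested, including 50 and 150 mg/kg. Hypoglycemia risk was judged from the glucose profiles.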

[3] = target: T2, Hexokinase-2 (Homo sapiens) (UniProt P52789); assay: Induction of hexokinase 2 (unknown origin)
T2 sequence (whole entry): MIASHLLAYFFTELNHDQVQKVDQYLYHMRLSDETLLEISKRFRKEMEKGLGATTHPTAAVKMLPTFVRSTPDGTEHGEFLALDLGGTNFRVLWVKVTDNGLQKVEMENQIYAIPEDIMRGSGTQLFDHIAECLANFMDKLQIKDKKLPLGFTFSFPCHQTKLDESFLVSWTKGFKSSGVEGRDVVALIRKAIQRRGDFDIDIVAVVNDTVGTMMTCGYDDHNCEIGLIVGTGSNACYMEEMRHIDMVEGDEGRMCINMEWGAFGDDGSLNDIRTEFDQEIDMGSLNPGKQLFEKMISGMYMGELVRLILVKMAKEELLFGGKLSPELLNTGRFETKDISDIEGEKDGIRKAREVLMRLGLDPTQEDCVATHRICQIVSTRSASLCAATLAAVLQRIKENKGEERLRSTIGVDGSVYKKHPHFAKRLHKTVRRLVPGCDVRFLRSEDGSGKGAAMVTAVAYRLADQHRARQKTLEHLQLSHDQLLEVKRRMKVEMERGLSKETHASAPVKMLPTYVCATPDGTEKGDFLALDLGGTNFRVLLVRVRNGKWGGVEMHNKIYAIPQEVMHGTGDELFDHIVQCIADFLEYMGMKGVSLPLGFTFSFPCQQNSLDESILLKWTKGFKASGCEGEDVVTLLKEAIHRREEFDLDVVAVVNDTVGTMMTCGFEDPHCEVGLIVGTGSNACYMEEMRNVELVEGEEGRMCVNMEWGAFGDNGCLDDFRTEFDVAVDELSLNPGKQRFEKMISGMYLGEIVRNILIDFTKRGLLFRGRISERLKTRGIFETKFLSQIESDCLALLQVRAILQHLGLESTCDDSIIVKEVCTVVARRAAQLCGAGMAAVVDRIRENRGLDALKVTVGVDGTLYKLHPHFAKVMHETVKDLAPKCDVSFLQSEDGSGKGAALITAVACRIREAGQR
How it was run: (§1)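 Selectivity tested in enzymatic hexokinase 1 and hexokinase 2 activity assays.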

Mus musculus [4] = species on record: Mus musculus; assay: Antidiabetic activity in C57BL/J mouse assessed as reduction in basal glucose level measured after acute treatment; type: functional, organism-based
How it was run: (§2)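 Basal blood glucose change followed after acute oral dosing in non-diabetic C57BL/J6 or diabetic ob/ob mice.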

[5] = target: T3, Hexokinase-1 (Homo sapiens) (UniProt P19367); assay: Induction of hexokinase 1 (unknown origin); how it was run: as §1
T3 sequence (whole entry): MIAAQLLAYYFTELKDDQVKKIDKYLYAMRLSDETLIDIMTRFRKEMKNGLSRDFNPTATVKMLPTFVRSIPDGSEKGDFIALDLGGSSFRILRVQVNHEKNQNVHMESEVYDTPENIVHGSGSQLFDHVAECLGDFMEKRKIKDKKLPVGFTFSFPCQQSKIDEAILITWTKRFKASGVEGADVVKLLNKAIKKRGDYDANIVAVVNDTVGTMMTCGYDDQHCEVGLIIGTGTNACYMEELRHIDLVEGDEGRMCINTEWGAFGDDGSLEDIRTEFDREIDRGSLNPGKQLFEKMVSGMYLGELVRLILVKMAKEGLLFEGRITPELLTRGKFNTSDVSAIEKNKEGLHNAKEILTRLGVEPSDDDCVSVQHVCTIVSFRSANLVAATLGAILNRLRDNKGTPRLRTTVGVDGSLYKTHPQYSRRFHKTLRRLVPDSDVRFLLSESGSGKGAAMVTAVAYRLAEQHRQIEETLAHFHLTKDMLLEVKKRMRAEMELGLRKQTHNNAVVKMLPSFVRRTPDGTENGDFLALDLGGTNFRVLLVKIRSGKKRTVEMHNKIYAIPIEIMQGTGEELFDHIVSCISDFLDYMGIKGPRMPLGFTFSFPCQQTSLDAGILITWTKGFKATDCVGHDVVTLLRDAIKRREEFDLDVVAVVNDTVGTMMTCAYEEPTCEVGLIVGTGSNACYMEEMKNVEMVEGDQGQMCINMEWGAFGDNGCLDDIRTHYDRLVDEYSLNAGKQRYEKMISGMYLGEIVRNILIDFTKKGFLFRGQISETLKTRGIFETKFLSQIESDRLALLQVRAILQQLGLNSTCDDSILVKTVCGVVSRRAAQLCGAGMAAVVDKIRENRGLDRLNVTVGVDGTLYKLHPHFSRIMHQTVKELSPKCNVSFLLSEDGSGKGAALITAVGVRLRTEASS

Mus musculus [6] = species on record: Mus musculus; assay: Antidiabetic activity in ob/ob mouse assessed as reduction in blood glucose level measured after subchronic treatment; type: functional, organism-based
How it was run: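 ob/ob mice dosed orally and repeatedly in a subchronic study. Blood glucose, serum lipids and body weight were monitored.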

Mus musculus [7] = species on record: Mus musculus; assay: Antidiabetic activity in ob/ob mouse assessed as reduction in basal glucose level measured after acute treatment; type: functional, organism-based; how it was run: as §2

- Activity [1]: Active
- Activity [3]: inactive
- Activity [5]: inactive
SMILES: COC[C@H](C)Oc1cc(CCc2c(F)cccc2F)cc(C(=O)Nc2ccc(C(=O)O)cn2)c1
- Activity (MIN6): Dose-dependent effect
- Activity (Mus musculus [2]): Dose-dependent effect
- Activity (Mus musculus [4]): Active
- Activity (Mus musculus [6]): Active
- Activity (Mus musculus [7]): Active
